PMC12040810 (AMB Express, 2025)
Converted amounts (≈) assume the structure as drawn. “And” between values parts separate entries of the source, which are not always exact repeats. Equal values may be shown once.

Tests used:
human blood suspension = assay: Hemolytic assay, spectrophotometric, free hemoglobin at 540 nm; assay type: cell-based
L929 cell line = assay: Cell toxicity assay; assay type: cell-based
[1] = Biochemical analysis of serum AST and ALT; assay type: in vivo, BALB/c mice; details: for level of AST: serum, after treatment, P = 0.072
Procedure, shortened: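 Female BALB/c mice (about 20 g, 6–7 weeks), 5 per group, were infected subcutaneously at the tail base with L. major promastigotes and then given topical ointment treatments. After 28 days, serum was drawn and AST and ALT were measured with a commercial kit. The manufacturer's normal ranges were ALT 75–90 IU/l and AST 125–155 IU/l.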

L. major promastigotes = assay: In vitro anti-promastigote activity, viability by eosin 0.1% vital stain; assay type: cell-based; details: Leishmania major, 48 h
Procedure, shortened: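 L. major promastigotes (strain MRHO/IR/75/ER) were kept in RPMI 1640 (pH 7.4) with 20% FBS, 25 mM HEPES and penicillin/streptomycin at 24 °C, passaged every 3 days. Log-phase cells (100 µl at 1 × 10^6/ml) received 100 µl of test compound solution; PBS was the negative control. Plates were held at 26 °C.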

L. major = assay: In vivo anti-leishmanial effects, lesion size after topical ointment treatment; set-up: species or system BALB/c mice; details: group receiving amphotericin B
Procedure, shortened: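 Female BALB/c mice (about 20 g, 6–7 weeks), 5 per group, were injected subcutaneously at the tail base with 1.5 × 10^6 stationary-phase L. major promastigotes. Nodules and ulcers formed by day 21, and lesion amastigotes were confirmed by microscopy at 1000×. Topical ointments were given over 28 days, with vehicle ointment or PBS as controls. Lesion diameter was measured weekly with a dial micrometer before and after treatment.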

[2] = 12 h, composition as in the label, concentration of controls not given
[3] = 24 h, composition as in the label, concentration of controls not given
[4] = 48 h, composition as in the label, concentration of controls not given
[5] = 6 h, composition as in the label, concentration of controls not given

Molecule | Hemolytic activity (%) ± SD (human blood suspension; [2]) [%] | Hemolytic activity (%) ± SD (human blood suspension; [3]) [%] | Hemolytic activity (%) ± SD (human blood suspension; [4]) [%] | Cytotoxic activity (%) ± SD (L929 cell line; [5]) [%] | Cytotoxic activity (%) ± SD (L929 cell line; [2]) [%] | Cytotoxic activity (%) ± SD (L929 cell line; [3]) [%] | level of AST [1] | IC50 (L. major promastigotes) [µg/mL] | wound size after 28 days (L. major; after 28 days of treatment) [mm] | wound size before treatment (L. major; before treatment) [mm] | toxicity judged by AST and ALT ([1]; blood samples after 28 days, in words) | Hemolytic activity (%) ± SD (human blood suspension; 12 h, amphotericin B 500 µg/ml) | Hemolytic activity (%) ± SD (human blood suspension; 24 h, amphotericin B 500 µg/ml) | Hemolytic activity (%) ± SD (human blood suspension; 48 h, amphotericin B 500 µg/ml) | Cytotoxic activity (%) ± SD (L929 cell line; 6 h, amphotericin B 500 µg/ml) [%] | Cytotoxic activity (%) ± SD (L929 cell line; 12 h, amphotericin B 500 µg/ml) [%] | Cytotoxic activity (%) ± SD (L929 cell line; 24 h, amphotericin B 500 µg/ml) [%] | toxicity in the MTT assay (L929 cell line; in words, chitosan at 10, 50, and 100 mg/ml)
Triton X100 | 90.1 ± 4.5 | 99.4 ± 0.5 | 100 ± 0.0 | 0.14±-0.002 | 0.11 ± 0.02 | 0.11 ± 0.006 | – | – | – | – | – | – | – | – | – | – | – | –
CNC[C@H](O)[C@@H](O)[C@H](O)[C@H](O)CO.[O]=[Sb](=[O])[OH] [Glucantime] | 15.6 ± 0.5 | 18.6 ± 0.6 | 20.3 ± 0.8 | 0.43 ± 0.002 | 0.38 ± 0.01 | 0.35 ± 0.02 | higher compared to the other treatment groups | – | – | – | – | – | – | – | – | – | – | –
C[C@@H]1[C@H](O)[C@@H](C)/C=C/C=C/C=C/C=C/C=C/C=C/C=C/[C@H](O[C@@H]2O[C@H](C)[C@@H](O)[C@H](N)[C@@H]2O)C[C@@H]2O[C@](O)(C[C@@H](O)C[C@@H](O)[C@H](O)CC[C@@H](O)C[C@@H](O)CC(=O)O[C@H]1C)C[C@H](O)[C@H]2C(=O)O [Amphotericin B] | – | – | – | – | – | – | higher compared to the other treatment groups | 256 (≈ 277 µM) | 1.59 | 15.71 | highest drug toxicity | 13.9% and 13.9 ± 0.4% | 17.9% and 17.9 ± 0.9% | 18.4% and 18.4 ± 0.9% | 0.43 ± 0.03 | 0.41 ± 0.07 | 0.41 ± 0.04 | significantly lower than those of cisplatin
